In ChEMBL document CHEMBL1914331, “N-O chemistry for antibiotics: discovery of N-alkyl-N-(pyridin-2-yl)hydroxylamine scaffolds as selective antibacterial agents using nitroso Diels-Alder and ene chemistry” (J Med Chem, 2011):
In brackets after ≈: the same amount, converted by molar mass.

Legend:
MCF7 = test: Cytotoxicity against human MCF7 cells; assay type: cell-based
Micrococcus luteus [1] = test: Antimicrobial activity against Micrococcus luteus ATCC 10240 assessed after 18 hrs by broth microdilution method; assay type: functional; details: ATCC 10240, 18 h
Summary of the method: (§1)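 CLSI broth microdilution in cation-adjusted MHII broth. 20 mM DMSO stocks were diluted to 512 µM, then serially 2-fold, giving final 128–0.0625 µM with 5×10⁵ CFU/mL inoculum. Incubated 18 h at 37 °C. MIC90 was the lowest concentration giving 90% inhibition by visual turbidity versus DMSO wells. Run in triplicate.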

Enterococcus faecalis [2] = test: Antimicrobial activity against Enterococcus faecalis ATCC 49532 assessed after 18 hrs by broth microdilution method; assay type: functional; details: ATCC 49532, 18 h; summary of the method: as §1
Enterococcus faecalis [3] = test: Antimicrobial activity against Enterococcus faecalis ATCC 49532 after 24 hrs by Kirby-Bauer agar diffusion assay; assay type: functional
Summary of the method: (§2)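 Modified Kirby-Bauer well diffusion. Overnight LB cultures (18–24 h) were standardized in 0.9% saline to 0.5 McFarland and mixed into melted MHII agar at 47–50 °C, giving ~5×10³ CFU/mL. 9 mm wells received 50 µL of 2.0 mM compound in 10:1 MeOH:DMSO. Plates were incubated 24 h at 37 °C, then growth-inhibition zone diameter was measured (mm) by caliper.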

Staphylococcus aureus [4] = test: Antimicrobial activity against Staphylococcus aureus SG511 after 24 hrs by Kirby-Bauer agar diffusion assay; assay type: functional; summary of the method: as §2
Micrococcus luteus [5] = test: Antimicrobial activity against Micrococcus luteus ATCC 10240 after 24 hrs by Kirby-Bauer agar diffusion assay; assay type: functional; summary of the method: as §2
PC-3 = test: Cytotoxicity against human PC3 cells; assay type: cell-based
HeLa = test: Cytotoxicity against human HeLa cells; assay type: cell-based
Staphylococcus aureus [6] = test: Antimicrobial activity against Staphylococcus aureus SG511 assessed after 18 hrs by broth microdilution method; assay type: functional; details: SG511, 18 h; summary of the method: as §1

Compound	MIC90 (Micrococcus luteus [1])	MIC90 (Enterococcus faecalis [2])	MIC90 (Staphylococcus aureus [6])	Activity (MCF7)	diameter of the inhibition zone (DIZ) (Enterococcus faecalis [3])	diameter of the inhibition zone (DIZ) (Staphylococcus aureus [4])	diameter of the inhibition zone (DIZ) (Micrococcus luteus [5])	Activity (PC-3)	Activity (HeLa)
CO[C@H]1C=CCC[C@@H]1Nc1ccc(Br)cn1 (racemic)	> 128 µM	> 128 µM	> 128 µM	Non-toxic	0 mm	0 mm	0 mm	Non-toxic	Non-toxic
CC(C)O[C@@H]1C=CC[C@H]1N(O)c1ccc(Br)cn1 (racemic)	–	–	–	Non-toxic	–	–	>14 mm	Non-toxic	Non-toxic
CO[C@@H]1C=CC[C@H]1N(O)C(=O)OC(C)(C)C (racemic)	–	–	–	Non-toxic	–	–	<=14 mm	Non-toxic	Non-toxic
CC(C)(C)OC(=O)N1OC2C=CC1C2 (racemic)	–	–	–	Non-toxic	–	–	<=14 mm	Non-toxic	Non-toxic
O[C@H]1C=C[C@@H](N(O)c2ccc(Br)cn2)C1 (racemic)	–	–	–	Non-toxic	–	–	>14 mm	Non-toxic	Non-toxic
COc1ccc(CON(CCc2ccccc2)c2ccccn2)cc1	–	–	–	Non-toxic	–	–	<=14 mm	Non-toxic	Non-toxic
ON(c1ccc(Br)cn1)[C@@H]1CCC=C[C@H]1OCc1ccccc1 (relative stereo)	–	–	–	Non-toxic	–	–	>14 mm	Non-toxic	Non-toxic
Cc1cc(N(O)[C@H]2CC=C[C@@H]2OC(C)(C)C)no1 (racemic)	–	–	–	Non-toxic	–	–	>14 mm	Non-toxic	Non-toxic
CC(C)(C)O[C@@H]1C=CC[C@H]1N(O)c1ccc(Cl)cn1	–	–	–	Non-toxic	–	–	>14 mm	Non-toxic	Non-toxic
O=Nc1ncc(Cl)cc1Cl	–	–	–	Non-toxic	–	–	<=14 mm	Non-toxic	Non-toxic
Cc1cccc(N(O)[C@@H]2C=CC(OC(C)C)C2)n1 (mixture of isomers)	–	–	–	Non-toxic	–	–	>14 mm	Non-toxic	Non-toxic
CC(C)O[C@@H]1C=CCC[C@H]1N(O)c1ccc(Br)cn1 (racemic)	–	–	–	Non-toxic	–	–	>14 mm	Non-toxic	Non-toxic
Brc1ccc(N2OC3C=CC2CC3)nc1 (racemic)	–	–	–	Non-toxic	–	–	<=14 mm	Non-toxic	Non-toxic
O=C(NO)c1ccccc1 [BENZOHYDROXAMATE]	–	–	–	Non-toxic	–	–	<=14 mm	Non-toxic	Non-toxic

Second part, led by results:

MIC90 (Micrococcus luteus [1])	MIC90 (Enterococcus faecalis [2])	MIC90 (Staphylococcus aureus [6])	Compound	Activity (MCF7)	diameter of the inhibition zone (DIZ) (Enterococcus faecalis [3])	diameter of the inhibition zone (DIZ) (Staphylococcus aureus [4])	diameter of the inhibition zone (DIZ) (Micrococcus luteus [5])	Activity (PC-3)	Activity (HeLa)
128 µM (≈ 24.9 µg/mL)	> 128 µM	> 128 µM	CCCCCCN(O)c1ccccn1	Non-toxic	16 mm	17 mm	15 mm	Non-toxic	Non-toxic
8 µM (≈ 1.43 µg/mL)	> 128 µM	128 µM (≈ 22.8 µg/mL)	C=C(C)C(C)N(O)c1ccccn1 (racemic)	Non-toxic	22 mm	18 mm	31 mm	Non-toxic	Non-toxic
2 µM (≈ 0.608 µg/mL)	> 128 µM	> 128 µM	C=C(C)C(C)N(O)c1ccc(I)cn1 (racemic)	Non-toxic	19 mm	12 mm	38 mm	Non-toxic	Non-toxic
> 128 µM	> 128 µM	> 128 µM	c1ccc(CNc2ccccn2)cc1	Non-toxic	0 mm	0 mm	0 mm	Non-toxic	Non-toxic
16 µM (≈ 3.95 µg/mL)	> 128 µM	> 128 µM	C=C(C)C(C)N(O)c1ncc(Cl)cc1Cl (racemic)	Non-toxic	14 mm	0 mm	27 mm	Non-toxic	Non-toxic
4 µM (≈ 1.08 µg/mL)	> 128 µM	> 128 µM	C=C(C)C(C)N(O)c1ccc(Br)c(C)n1 (racemic)	Non-toxic	12 mm	13 mm	35 mm	Non-toxic	Non-toxic
4 µM (≈ 1.03 µg/mL)	> 128 µM	> 128 µM	C=C(C)C(C)N(O)c1ccc(Br)cn1 (racemic)	Non-toxic	19 mm	17 mm	35 mm	Non-toxic	Non-toxic
4 µM (≈ 0.769 µg/mL)	> 128 µM	128 µM (≈ 24.6 µg/mL)	C=C(C)C(C)N(O)c1cc(C)ccn1 (racemic)	Non-toxic	22 mm	20 mm	29 mm	Non-toxic	Non-toxic
2 µM (≈ 0.425 µg/mL)	≥ 128 µM	128 µM (≈ 27.2 µg/mL)	C=C(C)C(C)N(O)c1ccc(Cl)cn1 (racemic)	Non-toxic	21 mm	18 mm	40 mm	Non-toxic	Non-toxic
8 µM (≈ 1.83 µg/mL)	> 128 µM	128 µM (≈ 29.2 µg/mL)	C=C(C)C(C)N(O)c1ccc2ccccc2n1 (racemic)	Non-toxic	13 mm	13 mm	31 mm	Non-toxic	Non-toxic
64 µM (≈ 12.8 µg/mL)	> 128 µM	128 µM (≈ 25.6 µg/mL)	ON(Cc1ccccc1)c1ccccn1	Non-toxic	20 mm	18 mm	24 mm	Non-toxic	Non-toxic
2 µM (≈ 0.581 µg/mL)	> 128 µM	> 128 µM	C=C(C)C(CC/C(C)=C/CO)N(O)c1cccc(CC)n1 (racemic)	Non-toxic	19 mm	18 mm	31 mm	Non-toxic	Non-toxic
128 µM (≈ 36.4 µg/mL)	> 128 µM	> 128 µM	ON(Cc1ccc(OC(F)(F)F)cc1)c1ccccn1	Non-toxic	15 mm	14 mm	17 mm	Non-toxic	Non-toxic
> 128 µM	> 128 µM	> 128 µM	COc1ccc(CON(Cc2ccccc2)c2ccccn2)cc1	Non-toxic	0 mm	0 mm	0 mm	Non-toxic	Non-toxic
2 µM (≈ 0.413 µg/mL)	> 128 µM	> 128 µM	C=C(C)C(C)N(O)c1cccc(CC)n1 (racemic)	Non-toxic	22 mm	11 mm	52 mm	Non-toxic	Non-toxic
4 µM (≈ 0.769 µg/mL)	> 128 µM	128 µM (≈ 24.6 µg/mL)	C=C(C)C(C)(C)N(O)c1ccccn1	Non-toxic	18 mm	15 mm	33 mm	Non-toxic	Non-toxic
> 128 µM	> 128 µM	> 128 µM	ON(Cc1cccc(Oc2ccccc2)c1)c1ccccn1	Non-toxic	0 mm	13 mm	12 mm	Non-toxic	Non-toxic
